This note sets out measurements from ChEMBL document CHEMBL5154784, “Design, Synthesis, Biological Evaluation, and Computational Studies of Novel Ureidopropanamides as Formyl Peptide Receptor 2 (FPR2) Agonists to Target the Resolution of Inflammation in Central Nervous System Disorders” (J Med Chem, 2022).

Where only a bound is given, the exact number is not on record here.

Series [1] has as its target T1, N-formyl peptide receptor 2 (Homo sapiens, UniProt P25090).
T1 sequence (P25090 whole entry): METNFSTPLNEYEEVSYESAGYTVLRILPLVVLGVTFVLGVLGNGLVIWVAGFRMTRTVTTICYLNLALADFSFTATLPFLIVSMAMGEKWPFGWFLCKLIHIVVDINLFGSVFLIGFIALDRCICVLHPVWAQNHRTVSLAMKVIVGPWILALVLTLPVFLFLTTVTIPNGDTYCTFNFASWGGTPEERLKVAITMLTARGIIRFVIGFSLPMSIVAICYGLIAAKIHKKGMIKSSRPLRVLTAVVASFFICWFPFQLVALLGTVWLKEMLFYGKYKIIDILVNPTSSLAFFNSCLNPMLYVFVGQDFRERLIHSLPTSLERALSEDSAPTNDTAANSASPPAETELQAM
Kind of series: Agonist activity at human FPR2 transfected in human HL-60 cells assessed as increase in calcium mobilization measured every 5 seconds for 240 secs by Fluo-4-AM dye based fluorescence assay. The series is classed as functional, cell-based. Background: Calcium flux is commonly read through the fluorescence of an indicator in the cells.

The nature of series [2]: Cytotoxicity against mouse N9 cells assessed as reduction in cell viability incubated for 48 hrs by MTT assay. The series is classed as toxicity, cell-based. In outline:
(§1)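 MTT 0.5 mg/mL added for 3–4 h at 37 °C, formazan dissolved in DMSO/EtOH 1:1, absorbance read at 570 and 630 nm. Mean ± SD from at least two to three experiments in triplicate.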
In general terms: Tetrazolium dyes change colour on reduction, which living cells bring about.

Series [3] concerns the target T1, N-formyl peptide receptor 2. Kind of series: Antagonist activity at human FPR2 transfected in human HL-60 cells assessed as inhibition of WKYMVM-induced intracellular calcium mobilization preincubated for 10 mins followed by WKYMVM addition measured every 5 seconds for 240 secs by Fluo-4-AM dye based fluorescence assay. Format: functional, cell-based. In outline:
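Fluo-4-loaded FPR2-HL60 cells pre-incubated 10 min with compound (1% DMSO final), then challenged with 5 nM WKYMVM. Maximum change over baseline taken as response. IC50 by four-parameter logistic regression of at least 5–6 point curves.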

Series [4] addresses T2, fMet-Leu-Phe receptor (Homo sapiens, UniProt P21462).
T2 sequence (P21462 whole entry): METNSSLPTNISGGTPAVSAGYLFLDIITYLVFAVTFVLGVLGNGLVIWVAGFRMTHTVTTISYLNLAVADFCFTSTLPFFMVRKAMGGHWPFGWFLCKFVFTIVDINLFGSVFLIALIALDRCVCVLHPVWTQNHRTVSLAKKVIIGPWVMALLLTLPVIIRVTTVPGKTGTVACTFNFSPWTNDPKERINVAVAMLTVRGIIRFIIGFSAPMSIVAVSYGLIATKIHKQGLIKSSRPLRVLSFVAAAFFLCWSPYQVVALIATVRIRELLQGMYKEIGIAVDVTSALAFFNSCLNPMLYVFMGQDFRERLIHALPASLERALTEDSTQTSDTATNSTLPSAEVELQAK
Kind of series: Agonist activity at human FPR1 transfected in human HL-60 cells assessed as increase in calcium mobilization measured every 5 seconds for 240 secs by Fluo-4-AM dye based fluorescence assay. The series is classed as functional, cell-based.

The nature of series [5]: Cytotoxicity against mouse N9 cells assessed as reduction in cell viability at 1 to 100 uM incubated for 48 hrs by MTT assay relative to control. Format: toxicity, cell-based. Particulars: n9, 48 h, dose 1-100 µM. In outline:
as §1

Series [6] can be described thus: Metabolic stability in rat liver microsomes assessed as compound remaining at 10 uM preincubated for 10 mins followed by NADPH addition and measured after 30 mins by HPLC analysis. Format: ADME, Microsome. Particulars: time 40 min, read-out: Stability. In outline: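 Rat liver microsomes (1.0 mg/mL protein), compound 10 μM final in 100 mM potassium phosphate pH 7.4, pre-incubated 10 min at 37 °C, then NADPH regenerating system added. After 30 min, % parent remaining by HPLC-DAD (C18, MeOH/H2O 80:20) versus incubation without NADPH system.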

Series [7] can be described thus: Cytotoxicity against mouse N9 cells assessed as reduction in cell viability by measuring LDH release at 0.5 to 5 uM incubated for 24 hrs by LDH assay. The series is classed as toxicity, cell-based. The settings on record: n9, 24 h, dose 0.5-5 µM. In outline: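 N9 cells (2 × 10^4/well) given compound at 0.5 or 5 μM, alone or with LPS (E. coli O111:B4, 100 ng/mL) added 30 min later, for 24 h at 37 °C. Released LDH measured in supernatant (30 min, room temperature, 490/630 nm). Expressed as % of untreated cells, mean ± SEM, at least three experiments in triplicate.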

For series [8], the target named is T3, N-formyl peptide receptor 2 (Homo sapiens) (UniProt P25090).
T3 sequence (whole entry): T1 sequence (P25090 whole entry)
Kind of series: Agonist activity at human FPR2 transfected in HL-60 cells assessed as induction of intracellular calcium ions mobilization using WKYMVM as substrate preincubated for 10 mins followed by substrate addition and measured every 5 seconds for 240 secs by Fluo-4-AM dye based fluorescent assay relative to control. The settings on record: filed as agonist. Format: functional, cell-based.

The target in series [9] is T2, fMet-Leu-Phe receptor. Nature of the series: Antagonist activity at human FPR1 transfected in human HL-60 cells assessed as inhibition of fMLF-induced intracellular calcium mobilization preincubated for 10 mins followed by fMLF addition and measured every 5 seconds for 240 secs by Fluo-4-AM dye based fluorescence assay. Format: functional, cell-based.
Series [10] in a line: Neurotoxicity against Sprague-Dawley rat primary microglial cells assessed as reduction in cell viability by measuring LDH release at 0.1 uM incubated for 24 hrs by LDH assay. The series is classed as toxicity, cell-based. Particulars: microglia. In outline: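 Sprague–Dawley rat neonatal cortical microglia (>95% Iba-1+), switched to 1% FBS medium 1 h before treatment. Compound 0.1 μM for 1 h, then LPS 100 ng/mL for 24 h; WRW4 10 μM given 30 min before in some sets, 0.1% vehicle. Supernatant LDH read at 540 nm, % of vehicle controls, mean ± SEM.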

A short description of series [11]: Antiinflammatory activity against Sprague-Dawley rat primary microglial cells assessed as reduction in IL-6 expression at 0.1 uM incubated for 1 hr by ELISA method (reference value: 100 +/- 2.16 %). Format: functional, Microglia. Also noted: scale not given: the % may be the effect or the level left. Background: An ELISA detects its analyte on a solid surface through an enzyme-linked reagent.

Series [12] in a line: Antiinflammatory activity against Sprague-Dawley rat primary microglial cells assessed as reduction in TNF-alpha expression at 0.1 uM incubated for 1 hr by ELISA method (reference value: 100 +/- […]). Format: functional, Microglia. Details: scale not given: the % may be the effect or the level left.
A short description of series [13]: Antiinflammatory activity against Sprague-Dawley rat primary microglial cells assessed as reduction in IL-1beta expression at 0.1 uM incubated for 1 hr by ELISA method (reference value: 100 +/- 13 %). The series is classed as functional, Microglia. Details: scale not given: the % may be the effect or the level left.
The subject of the next series is Microglia. Kind of series: Anti-inflammatory activity against Sprague-Dawley rat primary microglial cells assessed as reduction in IL-10 expression at 0.1 uM incubated for 1 hr by ELISA method (reference value: 100 +/- 3.9 %). Format: functional. Details: scale not given: the % may be the effect or the level left.
The nature of series [14]: Tlast in CD-1 mouse at 10 mg/kg, ip by UPLC analysis. Format: ADME, organism-based. Particulars: in vivo. In outline:
(§2)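 Male CD-1 mice (25–30 g) dosed i.v. 1 mg/kg or i.p. 10 mg/kg in 5% DMSO/10% solutol HS 15/85% sterile water, n = 3 per time point. Cardiac-puncture blood under isoflurane: i.v. 0.083–8 h, i.p. 0.25–24 h. K2EDTA plasma, protein precipitation with acetonitrile (rolipram internal standard), UPLC on C18 column.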

The nature of series [15]: AUC (infinity) in CD-1 mouse at 10 mg/kg, ip measured after 30 mins by UPLC analysis. Particulars: in vivo, 0.5 h. Also noted: time 30 min, dose 10 mg/kg, route ip. Format: ADME, organism-based. In outline: as §2
Series [16] is described as follows: Drug concentration in CD-1 mouse brain at 10 mg/kg, ip measured after 8 hrs by UPLC analysis. The series is classed as ADME, organism-based. The settings on record: read-out: Ct. In outline:
(§3)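 Male CD-1 mice (25–30 g) given 10 mg/kg i.p. in 5% DMSO/10% solutol HS 15/85% water, n = 3 per time point. Brains taken after decapitation under anesthesia, homogenized in four volumes 0.1 N HEPES. Plasma drawn by cardiac puncture. Acetonitrile precipitation with rolipram internal standard, UPLC quantification. Brain-to-plasma ratio taken from paired brain and plasma levels.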

Series [17] can be described thus: Cmax in CD-1 mouse at 10 mg/kg, ip measured after 30 mins by UPLC analysis. Format: ADME, organism-based. Details: time 30 min, dose 10 mg/kg, route ip. The settings on record: in vivo, 0.5 h. In outline: as §2
The nature of series [18]: Clast in CD-1 mouse at 1 mg/kg, iv measured upto 4 hrs by UPLC analysis. The settings on record: in vivo, read-out: Clast. Format: ADME, organism-based. In outline: as §2
Series [19] in a line: Drug concentration in CD-1 mouse brain at 10 mg/kg, ip measured after 2 hrs by UPLC analysis. Format: ADME, organism-based. Particulars: read-out: Ct. In outline:
as §3

Series [20] is described as follows: AUC (infinity) in CD-1 mouse at 1 mg/kg, iv measured upto 4 hrs by UPLC analysis. The series is classed as ADME, organism-based. Details: time < 4 hrs, dose 1 mg/kg, route iv. Particulars: in vivo. In outline:
as §2

Series [21] in a line: Cmax in CD-1 mouse at 1 mg/kg, iv measured after 5 mins by UPLC analysis. The series is classed as ADME, organism-based. Details: time 5 min, dose 1 mg/kg, route iv. The settings on record: in vivo. In outline:
as §2

With `N#Cc1ccc(C[C@H](NC(=O)Nc2ccc(F)cc2)C(=O)NC2CCCCNC2=O)cc1` (stereo partly drawn), the figures for the EC50 (in series [1]; on fMet-Leu-Phe receptor [4]) were 170 nM and 780 nM, respectively. Further, the concentration giving a half-maximal response (EC50) (commonly the concentration that produces a half-maximal response) at 48 h in [2] was over 100 µM. Further, the figures for the IC50 (in series [3]; on fMet-Leu-Phe receptor [9]) were 350 nM and 3.5 µM, respectively. The Activity in series [5] is listed as 53%; in series [7], “Non-Toxic”. Moreover, the remaining at 0.5 h, 10 µM in series [6] worked out at 85%. In [8], the Efficacy is 105%.

With `N#Cc1ccc(C[C@H](NC(=O)Nc2ccc(F)cc2)C(=O)N2CCc3ccccc32)cc1`, the 50% effective concentration (EC50) in [1] came out at 26 nM. Besides, the IC50 (as a rule, the concentration that gives 50% inhibition) in series [3] worked out at 10 nM. The Activity entry in [10] and in series [7] was “Non-Toxic” throughout. Besides, the remaining at 0.5 h, 10 µM in [6] is 22%.

For the compound H-WRWWWW-NH2, the Activity in series [11] stood at 108%; in [12], 121%; in [13] it was 103%; in the series with Microglia, 103%.

On to `N#Cc1ccc(C[C@H](NC(=O)Nc2ccc(F)cc2)C(=O)N2CCc3ccc(F)cc32)cc1`, for which the Tlast in series [14] worked out at 8 h. Besides, the AUC – broadly, concentration integrated over time – in series [15] was determined as 731 ng·h/mL; in [20] it was 613 ng·h/mL. Besides, the concentration at 8 h in series [16] turned out to be 15.7 ng/g. In addition, the Cmax (commonly the peak of the concentration-time curve) turned out to be 192 ng/mL in series [17] and 1380 ng/mL in [21]. The concentration at 4 h in series [18] was 14.1 ng/mL. Further, the concentration at 2 h in series [19] was found to be 37 ng/g. Further, the Activity entry in [10] and in series [7] was “Non-Toxic” each time.
